# Screening results: PubChem, several laboratories
# A selection: hits, their analogues and other compounds. The true share with any hit is near 2.2%.
# Exocytosis inh: LAMP-1 surface exposure blockers, TALL-104 cells – cell-based, flow cytometry, MLPCN library, primary screen. AID 651702, 2012. 0.66% of 360,000 active. inhibition, % at 10 µM. TALL-104 LAMP-1 surface exposure; cells stimulated with thapsigargin and PMA;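 active = inhibition above about 55%, limit read from the data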
# ABHD5 PLIN5 PPI: ABHD5-PLIN5 interaction inhibitors, primary screen, cell lysate, split luciferase complementation, luminescence. Perilipin-5 (Homo sapiens) + 1-acylglycerol-3-phosphate O-acyltransferase ABHD5 (Homo …. Split G. princeps luciferase complementation, 4 h. inhibition, % at 4 µM. AID 602281, 2012. 0.78% of 360,000 active;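 active = inhibition above the mean inhibition across every tested compound plus 3 SD, cut at about 22% in these data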;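 also: 0% = DMSO only wells and the 100% control is not disclosed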
# HKDC1 inhibitor: HKDC1 hexokinase inhibitors, primary screen, biochemical, fluorescence, uHTS | Q2TB90 | recombinant HKDC1, G6PDH/diaphorase resazurin coupled fluorescence | inhibition, % at 20 µM | 0.16% of 340,000 active | AID 493160, 2011;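 active = inhibition above about 35% when tested at 20 µM, limit read from the data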;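 also: plate controls were DMSO wells with enzyme for no effect and DMSO wells lacking enzyme for full effect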
#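 Material: recombinant HKDC1 hexokinase; Amount: HKDC1 at 5 µg/mL; Medium: Tris pH 8.0 buffer with MgCl2, Tween-20, BSA, BME; Schedule: 90 min reaction incubation at room temperature, dark; Technique: coupled resazurin fluorescence, excitation 525 nm, emission 613 nm.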
# PfG6PD inh: PfG6PD enzyme inhibitors, primary screen, biochemical, fluorescence intensity, uHTS | PfGluPho enzyme, NADPH resazurin-diaphorase fluorescence | AID 504690, 2011 | 0.78% of 350,000 active | inhibition, % at 20 µM | glucose-6-phosphate dehydrogenase-6-phosphogluconolactonase (Plasmodium falciparum 3D7);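 active = inhibition reaching at least a set limit at 20 µM in the primary screen, cut at about 59% in these data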;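 also: 0% = DMSO wells with substrate and 100% = DMSO wells lacking glucose-6-phosphate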
# Granule exo CP1: inhibitors of lytic granule exocytosis, confirmation, TALL-104 cells, flow cytometry, Cherry Pick01; inhibition, % at 10 µM; shares compounds with Exocytosis inh; LAMP-1 externalization; stimulated with PMA plus thapsigargin; 11% of 1,500 active; in the data active = inhibition above about 60%;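 also: 0% = stimulated vehicle wells and 100% = unstimulated wells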
# Starred values were filed as active, the others as inactive; . = no result given.
SMILES,Exocytosis inh,ABHD5 PLIN5 PPI,HKDC1 inhibitor,PfG6PD inh,Granule exo CP1
Cc1ccc2nc(-c3ccc(N4C(=O)CC(N5CCN(CCO)CC5)C4=O)cc3)sc2c1 (stereo not given),66*,20,-14,9,62*
COc1ccccc1-c1cc(C(F)(F)F)nc(S(=O)(=O)CCCC(=O)NCc2ccc(F)cc2)n1,75*,15,4,12,5
Nc1ccc(N2CCOCC2)cc1C(F)(F)F,-4,3,-6,-6,.
COc1ccc(Cc2nnc(NC(=O)Nc3ccc(C)cc3)s2)cc1OC,65*,3,-2,-2,-14
CC1(C2CC2)NC(=O)N(CC(=O)NCC(=O)Nc2ccc(F)c(F)c2F)C1=O (stereo not given),56*,-4,-7,5,-12
CC(C)[C@H](NC(=O)c1ccccc1)C(=O)OCC(=O)N1CCc2ccccc2C1,68*,-7,-1,-9,-4
CN1CCN(C(=S)NC(=O)c2ccc(Br)cc2)CC1,7,9,0,-4,.
COc1ccc(N(CC(=O)NCCSCc2ccc(Cl)cc2)S(C)(=O)=O)cc1Cl,67*,1,-2,13,0
Cc1ccc(-c2noc(-c3ccccc3F)n2)cc1,-2,1,17,19,.
N#Cc1c(-c2ccncc2)c2c([nH]c1=S)CCCC2,12,-13,-1,52,.
CC(C)Oc1ccc(S(=O)(=O)N2CCOCC2)cc1NC(=O)Cc1c(F)cccc1Cl,0,-1,0,6,.
O=C(Nc1ccc(Cl)cc1)c1cccc(S(=O)(=O)Nc2ccccn2)c1,-17,-1,-2,-25,.
CCOC(=O)C1(Cc2ccccc2)CCN(Cc2ccc(C)s2)CC1,64*,-5,-5,18,-4
Cc1cccn2c(=O)c3cc(C(=O)NC4CCCC4)c(=N)n(CCc4ccccc4)c3nc12,69*,-12,-9,9,-3
CC(C)C1N(C(=O)N2CCOCC2)CCN1S(=O)(=O)c1ccccc1 (stereo not given),-4,10,-6,-5,.
Cc1ccc(C(=O)/C=C/c2ccccc2)o1,1,15,9,4,.
CCCCCOc1ccc(C(C)(O)C(CN2CCOCC2)c2ccccc2)cc1 (stereo not given),-6,-7,-1,13,.
O=C(C[n+]1ccc(C(=O)N/N=C/c2ccc(O)cc2)cc1)c1ccccc1,-2,-3,-5,9,.
O=C1CCN(CCc2ccccc2)CCN1[C@H](CSc1ccccc1)c1ccccc1,10,8,0,11,.
COCCn1c(SCc2cccc(F)c2)nc2cc(C(=O)OC)ccc2c1=O,75*,-1,1,10,-12
Cc1ccc(C(=O)CC(SCC(=O)O)c2ccc([N+](=O)[O-])cc2)cc1 (stereo not given),0,11,12,-18,.
CCOc1ccc(OCC(=O)Nc2cc(Cl)ccc2-n2cncn2)cc1,-3,11,.,16,.
Clc1cccc(Cc2c(-c3ccco3)nc3c4ccccc4ccn23)c1,96*,17,.,.,-6
O=C(c1cc(COc2c(F)cccc2F)on1)N1CCC(c2ccncc2)CC1,86*,1,-3,4,-15
COc1ccc(C(=O)C2CCCN(Cc3c(F)ccc(F)c3F)C2)c(OC)c1 (stereo not given),4,-2,-5,7,.
SMILES,Exocytosis inh,ABHD5 PLIN5 PPI,HKDC1 inhibitor,PfG6PD inh,Granule exo CP1
COc1ccc(Nc2nc(N3CCN(S(=O)(=O)N(C)C)CC3)nc3ccccc23)cc1,81*,-6,-2,31,-4
COc1ccc(N(CC(=O)NCCSCc2cccc(Cl)c2)S(C)(=O)=O)cc1Cl,60*,0,-2,13,-10
CC(CC(=O)Nc1ncc([N+](=O)[O-])s1)c1ccccc1 (stereo not given),59*,5,-2,12,-9
Cc1cccc(NC(=S)NCC(c2cccnc2)N(C)C)c1 (stereo not given),2,0,-12,12,.
Oc1c(CN2CCOCC2)ccc2ccccc12,86*,14,23,22,-12
CCN(CC)C(=O)[C@H]1C[C@H](CC(=O)NCCN2CCOCC2)C(=O)N2CCc3c([nH]c4cc(CCC(=O)N(C)C)ccc34)[C@]12C,0,1,-7,0,.
CC(=O)N1CCN(c2ccc(NCc3ccccc3)cc2)CC1,-1,0,2,-6,.
